Measured values reported in ChEMBL document CHEMBL1153899, “Discovery of benzothiazole derivatives as efficacious and enterocyte-specific MTP inhibitors” (Bioorg Med Chem Lett, 2009).
The source made the active and inactive calls. No cut-off for these calls is given here.

Columns and labels:
Mus musculus [1] = experiment: Toxicity in 28-day diet-induced obesity C57BL/6 mouse model assessed as increase in liver weight at 1 to 3 mg/kg, po daily for 4 weeks; type: organism-based; design: dose 1-3 mg/kg, route oral; conditions: in vivo, 672 h
Method in brief: (§1)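 C57BL/6 male mice kept on high fat diet 4 weeks before study (body weight about 40 g) and throughout; n = 10, dosed orally once daily for 4 weeks at 1 or 3 mg/kg, vehicle 5% PEG400, 0.25% Tween 80, 94.25% H2O; liver weight and ALT, AST, alkaline phosphatase assessed after 4 weeks.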

[2] = Half life in Sprague-Dawley rat plasma at 3 mg/kg, po; type: ADME, organism-based; design: dose 3 mg/kg, route oral
Method in brief: (§2)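 Dose-proportionality PK in Sprague–Dawley rats (n = 3) given single oral doses of 3, 10, 30 or 100 mg/kg. Liver and plasma were sampled at 0.5, 1, 2, 4 and 8 h and assayed for drug concentration to derive Cmax, AUC(0–∞) and T1/2.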

Mus musculus [3] = experiment: Decrease in plasma triglyceride level in 28-day diet-induced obesity C57BL/6 mouse model at 1 to 3 mg/kg, po daily for 4 weeks; type: functional, organism-based
Method in brief: (§3)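 C57BL/6 male mice were fed high-fat diet for 4 weeks beforehand to about 40 g and kept on it throughout. Groups of n = 10 were dosed po once daily for 4 weeks at 1 or 3 mg/kg, or vehicle (5% PEG400, 0.25% Tween 80, 94.25% H2O). Food was weighed and replaced with pre-weighed food 3 times weekly. Fed plasma glucose was taken at 2 weeks and insulin at 4 weeks.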

Mus musculus [4] = experiment: Decrease in plasma glucose level in 28-day diet-induced obesity C57BL/6 mouse model at 1 to 3 mg/kg, po daily for 4 weeks measured on week 2; type: functional, organism-based; method in brief: as §3
[5] = Tmax in Sprague-Dawley rat at 3 mg/kg, po; type: ADME, organism-based; design: dose 3 mg/kg, route oral; conditions: in vivo
Method in brief: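 Rats dosed orally at 3 mg/kg; Cmax, Tmax, oral half-life and AUC determined from plasma, and oral bioavailability (%F) calculated against the 1 mg/kg IV bolus.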

[6] = AUC (0 to infinity) in Sprague-Dawley rat liver at 3 mg/kg, po; type: ADME, organism-based; design: time infinity, dose 3 mg/kg, route oral; method in brief: as §2
[7] = Inhibition of MTP from dog liver microsomes by scintillation counting; design: species or system Canis lupus familiaris, Microsome
Mus musculus [8] = experiment: Decrease in plasma glucose level in 28-day diet-induced obesity C57BL/6 mouse model at 1 to 3 mg/kg, po daily for 4 weeks; type: functional, organism-based; method in brief: as §3
[9] = Cmax in Sprague-Dawley rat at 3 mg/kg, po; type: ADME, organism-based; design: dose 3 mg/kg, route oral; conditions: in vivo
[10] = Cmax in Sprague-Dawley rat liver at 100 mg/kg, po; type: ADME, organism-based; design: dose 100 mg/kg, route oral; method in brief: as §2
[11] = Half life in Sprague-Dawley rat liver at 3 mg/kg, po; type: ADME, organism-based; design: dose 3 mg/kg, route oral; method in brief: as §2
Mus musculus [12] = experiment: Decrease in body weight in […] at 3 mg/kg, po daily for 3 days; type: functional, C57BL/6; design: scale not given: the % may be the effect or the level left
Mus musculus [13] = experiment: Decrease in body weight in […] at 10 mg/kg, po daily for 3 days; type: functional, C57BL/6; design: scale not given: the % may be the effect or the level left
Mus musculus [14] = experiment: Decrease in total food intake in 28-day diet-induced obesity C57BL/6 mouse model at 1 to 3 mg/kg, po daily for 4 weeks measured on day 4
[15] = AUC (0 to infinity) in Sprague-Dawley rat liver at 30 mg/kg, po; type: ADME, organism-based; design: dose 30 mg/kg, route oral, time infinity; method in brief: as §2
[16] = AUC (0 to infinity) in Sprague-Dawley rat plasma at 10 mg/kg, po; type: ADME, organism-based; design: time infinity, dose 10 mg/kg, route oral; method in brief: as §2
[17] = Half life in Sprague-Dawley rat plasma at 30 mg/kg, po; type: ADME, organism-based; design: dose 30 mg/kg, route oral; method in brief: as §2
Mus musculus [18] = experiment: Decrease in total food intake in 3-day high fat diet fed C57BL/6 mouse at 10 mg/kg, po daily for 3 days; type: functional; design: scale not given: the % may be the effect or the level left
Mus musculus [19] = experiment: Toxicity in 28-day diet-induced obesity C57BL/6 mouse model assessed as liver aspartate aminotransferase level at 1 to 3 mg/kg, po daily for 4 weeks; type: organism-based; design: dose 1-3 mg/kg, route oral; conditions: in vivo, 672 h; method in brief: as §1
[20] = Cmax in Sprague-Dawley rat plasma at 30 mg/kg, po; type: ADME, organism-based; design: dose 30 mg/kg, route oral; method in brief: as §2
Mus musculus [21] = experiment: Increase in body weight in 28-day diet-induced obesity C57BL/6 mouse model at 1 mg/kg, po daily for 4 weeks; type: functional; method in brief: as §3
[22] = Cmax in Sprague-Dawley rat liver at 3 mg/kg, po; type: ADME, organism-based; design: dose 3 mg/kg, route oral; method in brief: as §2
Mus musculus [23] = experiment: Decrease in body weight in 28-day diet-induced obesity C57BL/6 mouse model at 3 mg/kg, po daily for 4 weeks; type: functional; design: scale not given: the % may be the effect or the level left; method in brief: as §3
Mus musculus [24] = experiment: Decrease in total cholesterol level in 28-day diet-induced obesity C57BL/6 mouse model at 1 to 3 mg/kg, po daily for 4 weeks; type: functional, organism-based
[25] = AUC (0 to infinity) in Sprague-Dawley rat liver at 100 mg/kg, po; type: ADME, organism-based; design: time infinity, dose 100 mg/kg, route oral; method in brief: as §2
Mus musculus [26] = experiment: Decrease in plasma triglyceride level in […] C57BL/6 mouse at 3 mg/kg, po daily for 3 days measured after 6 hrs; type: functional; design: scale not given: the % may be the effect or the level left
Method in brief: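 Lean C57BL/6 mice were given high-fat diet for 1 week, then dosed orally once daily in the evening for 3 days. Food intake and body weight were recorded daily. At the end a morning dose was given, and blood was drawn at 30 min, 2 h and 6 h for plasma triglycerides.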

[27] = AUC (0 to infinity) in Sprague-Dawley rat plasma at 3 mg/kg, po; type: ADME, organism-based; design: time infinity, dose 3 mg/kg, route oral; method in brief: as §2
[28] = Cmax in Sprague-Dawley rat liver at 10 mg/kg, po; type: ADME, organism-based; design: dose 10 mg/kg, route oral; method in brief: as §2
[29] = Cmax in Sprague-Dawley rat plasma at 100 mg/kg, po; type: ADME, organism-based; design: dose 100 mg/kg, route oral; method in brief: as §2
Mus musculus [30] = experiment: Increase in peptide YY level in 3-day high fat diet fed C57BL/6 mouse at 10 mg/kg, po daily for 3 days; type: functional, organism-based; design: dose 10 mg/kg
[31] = AUC (0 to infinity) in Sprague-Dawley rat liver at 10 mg/kg, po; type: ADME, organism-based; design: time infinity, dose 10 mg/kg, route oral; method in brief: as §2
Mus musculus [32] = experiment: Toxicity in 28-day diet-induced obesity C57BL/6 mouse model assessed as liver alanine aminotransferase level at 1 to 3 mg/kg, po daily for 4 weeks; type: organism-based; design: dose 1-3 mg/kg, route oral; conditions: in vivo, 672 h; method in brief: as §1
[33] = Half life in Sprague-Dawley rat liver at 30 mg/kg, po; type: ADME, organism-based; design: dose 30 mg/kg, route oral; method in brief: as §2
Mus musculus [34] = experiment: Decrease in plasma triglyceride level in […] C57BL/6 mouse at 10 mg/kg, po daily for 3 days measured after 6 hrs; type: functional; design: scale not given: the % may be the effect or the level left
[35] = AUC (0 to infinity) in Sprague-Dawley rat at 1 mg/kg, iv; type: ADME, organism-based; design: time infinity, dose 1 mg/kg, route intravenous; conditions: plasma
[36] = AUC (0 to infinity) in Sprague-Dawley rat at 3 mg/kg, po; type: ADME, organism-based; design: dose 3 mg/kg, route oral, time infinity; conditions: plasma
Mus musculus [37] = experiment: Decrease in total food intake in 28-day diet-induced obesity C57BL/6 mouse model at 3 mg/kg, po daily for 4 weeks measured on day 21; type: functional; design: scale not given: the % may be the effect or the level left; method in brief: as §3
[38] = AUC (0 to infinity) in Sprague-Dawley rat plasma at 100 mg/kg, po; type: ADME, organism-based; design: time infinity, dose 100 mg/kg, route oral; method in brief: as §2
[39] = Volume of distribution in Sprague-Dawley rat at 1 mg/kg, iv; type: ADME, organism-based; design: dose 1 mg/kg, route intravenous; conditions: in vivo
Method in brief: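 Rats given IV bolus at 1 mg/kg; clearance, half-life and volume of distribution derived from plasma drug concentrations.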

[40] = Cmax in Sprague-Dawley rat liver at 30 mg/kg, po; type: ADME, organism-based; design: dose 30 mg/kg, route oral; method in brief: as §2
Mus musculus [41] = experiment: Increase in peptide YY level in 3-day high fat diet fed C57BL/6 mouse at 3 mg/kg, po daily for 3 days; type: functional, organism-based; design: dose 3 mg/kg
Method in brief: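 C57BL/6 male mice (n = 9) on high-fat diet were dosed po once daily for 3 days with vehicle (5% PEG400, 0.25% Tween 80, 94.25% H2O) or test article, then given a final morning dose. Blood was taken at 30 min, 2 h and 6 h, and PYY was measured by EIA kit. Statistics by Student's t test.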

Compound: CC(C)c1ccc(-c2ccccc2C(=O)Nc2ccc3nc(C(=O)N[C@H](C(=O)N(C)Cc4ccc(F)cc4)c4ccccc4)sc3c2)cc1
- Activity (Mus musculus [1]): Non-toxic
- half-life [2]: 145 min
- Activity (Mus musculus [3]): Active
- Activity (Mus musculus [4]): Active
- Tmax [5]: 30 min
- AUC(0-inf) [6]: 1220 ng·h/mL
- IC50 [7]: 11.2 nM
- Activity (Mus musculus [8]): Active
- Cmax [9]: 22.2 ng/mL
- Cmax [10]: 84 µg/kg
- half-life [11]: 640 min
- Activity (Mus musculus [12]): 3%
- Activity (Mus musculus [13]): 4%
- Activity (Mus musculus [14]): Active
- AUC(0-inf) [15]: 3030 ng·h/mL
- AUC(0-inf) [16]: 224 ng·h/mL
- half-life [17]: 627 min
- Activity (Mus musculus [18]): 19%
- Activity (Mus musculus [19]): Non-toxic
- Cmax [20]: 49.5 ng/mL
- Activity (Mus musculus [21]): 1%
- Cmax [22]: 57 µg/kg
- Activity (Mus musculus [23]): 3%
- Activity (Mus musculus [24]): Active
- AUC(0-inf) [25]: 1780 ng·h/mL
- Activity (Mus musculus [26]): 11%
- AUC(0-inf) [27]: 109 ng·h/mL
- Cmax [28]: 90.1 µg/kg
- Cmax [29]: 69.5 ng/mL
- Activity (Mus musculus [30]): Active
- AUC(0-inf) [31]: 2640 ng·h/mL
- Activity (Mus musculus [32]): Non-toxic
- half-life [33]: 1420 min
- Activity (Mus musculus [34]): 45%
- AUC(0-inf) [35]: 976 ng·h/mL
- AUC(0-inf) [36]: 40.8 ng·h/mL
- Activity (Mus musculus [37]): 12%
- AUC(0-inf) [38]: 598 ng·h/mL
- Vd [39]: 2.99 L/kg
- Cmax [40]: 73.1 µg/kg
- Activity (Mus musculus [41]): Active
